Like-named read-outs stand apart in the source and are kept apart here.
Experiments:
[1] = calculated, gas-phase; ref 18c; cited from earlier work
[2] = cited from earlier work
[3] = B3LYP calculated gas-phase O–H BDEs, ionization potentials and acidities; conditions: predicted; 5a vs 2, 6a vs 3
ovine COX-1 = molecular target: T1, ovine COX-1 (Ovis aries, UniProt P05979); assay: Inhibition of oCOX-1; assay type: biochemical; conditions: for oCOX-1 inhibition (prostaglandin biosynthesis), fold more effective than ApAP: relative to ApAP; for oCOX-1 inhibition, fold less effective than 1: relative to 1
T1 sequence (P05979 25-600): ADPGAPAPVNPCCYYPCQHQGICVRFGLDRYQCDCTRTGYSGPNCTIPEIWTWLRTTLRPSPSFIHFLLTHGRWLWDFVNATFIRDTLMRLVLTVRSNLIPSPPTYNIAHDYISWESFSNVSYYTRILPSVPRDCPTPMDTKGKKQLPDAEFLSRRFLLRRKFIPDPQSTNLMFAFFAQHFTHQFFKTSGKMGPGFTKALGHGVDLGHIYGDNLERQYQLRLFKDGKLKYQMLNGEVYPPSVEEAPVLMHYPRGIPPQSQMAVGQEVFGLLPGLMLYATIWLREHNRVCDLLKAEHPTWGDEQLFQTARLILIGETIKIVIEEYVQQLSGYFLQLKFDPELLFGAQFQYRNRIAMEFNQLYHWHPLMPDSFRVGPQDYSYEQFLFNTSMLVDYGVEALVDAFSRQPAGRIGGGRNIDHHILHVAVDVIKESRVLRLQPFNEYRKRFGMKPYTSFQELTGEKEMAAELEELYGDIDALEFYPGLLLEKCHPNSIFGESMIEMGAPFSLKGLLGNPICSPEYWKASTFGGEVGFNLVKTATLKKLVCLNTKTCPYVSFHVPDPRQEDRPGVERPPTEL
In short: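 Ovine COX-1 was purified from ram seminal vesicles and held 30 min on ice with 2 equiv hematin in Tris·HCl pH 8.0 plus 500 μM phenol. It was then warmed 2 min at 37 °C with compound. The reaction used [¹⁴C]arachidonic acid (0.5 μM final, prewarmed 30 s) and was started with enzyme at 5.4 nM. It was quenched after 8 s with acidic ether–methanol containing BHA. Products were resolved by radio-TLC. Activity was expressed as % of control, 4–6 values per point.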

HepG2 cells = assay: Cytotoxicity assay with HepG2 cell line; assay type: cell-based, human; conditions: for intracellular ATP levels, fold control levels: HepG2, 24 h exposure; for decrease of total intracellular ATP concentration compared to control: 2 mM (highest exposure level)
In short: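 HepG2 cells (ATCC) were grown in DMEM with 10% FBS, non-essential amino acids, penicillin–streptomycin, pyruvate and glutamine, under 5% CO₂ at 37 °C. Cells were seeded at 10⁵ cells/mL with ethanol or water vehicle below 0.5%. Serial compound dilutions, up to 2 mM, were applied for 24 h with 2–3 replicates per dose. Cells were lysed for 5 min and ATP read by luciferin–luciferase luminescence after 10 min at room temperature. Values were taken relative to untreated control.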

oCOX-1 peroxidase = molecular target: T2, oCOX-1 peroxidase (Ovis aries, UniProt P05979); assay: Effect on reduction of PPHP to PPA; assay type: biochemical, ovine; conditions: for peroxidase activation at low concentration: at 100 μM, compared with 1-3; for increase in peroxidase activity of oCOX-1: at a concentration of 1 mM, PPHP to PPA
T2 sequence (P05979 25-600): T1 sequence (P05979 25-600)
In short: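 Ovine COX-1 was held 30 min on ice with 2 equiv hematin in Tris·HCl pH 8.0 without phenol. It was warmed 5 min at 37 °C with or without compound. PPHP (10 μM final) was prewarmed 2 min. The reaction was started with enzyme at 5.4 nM and quenched after 8 s with ice-cold ether–methanol–citric acid. The organic phase was dried under nitrogen, redissolved in 65% methanol–water, and analysed by HPLC for PPA formation.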

[4] = Spectrophotometric determination of pKa values; assay type: physicochemical; conditions: 298 K, 10 mM potassium phosphate, 200 mM KCl, spectrophotometry
In short: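 UV spectra were recorded in buffer at varied pH, blank first. Compound was added from a 25 mM ethanol stock and the pH was remeasured. Aryloxide fraction came from absorbance at λmax, normalised between low- and high-pH limits. pKa was obtained by fitting the fraction versus pH to a sigmoidal function.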

[5] = Inhibited autoxidation of styrene; conditions: for kinh: 303 K in chlorobenzene, initiated by AMVN, styrene autoxidation; for inhibition rate constant, fold lower than for 1: relative to 1
[6] = Anodic peak potentials by differential pulse voltammetry; assay type: physicochemical; conditions: 298 K versus Ag/AgCl, at the pKa
In short: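 Glassy carbon working electrode (alumina-polished between trials), Ag/AgCl reference, platinum wire counter. Buffer was 10 mM potassium phosphate with KCl electrolyte, pH set with KOH or HCl. Compound was added from a 25 mM ethanol stock, pH was measured, and the solution was argon-purged 1 min. DPV used 0.05 s pulse width, 0.2 s pulse period and 10 mV/s at 298 K. […].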

[7] = reference antioxidants; ref 27b; cited from earlier work
oCOX-1 = molecular target: T3, oCOX-1 (Ovis aries, UniProt P05979); assay: pH-dependent inhibition of COX-1; assay type: biochemical, ovine; conditions: pH 6.6 to 8.5; 0.5 mM 1; 1.0 mM 2 and 3
T3 sequence (P05979 25-600): T1 sequence (P05979 25-600)
In short: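 COX-1 radiolabelled arachidonic acid (0.5 μM) assay: hematin-reconstituted enzyme at 5.4 nM, 8 s reaction at 37 °C, radio-TLC. Buffers were Tris·HCl at pH 8.5, 8.0 and 7.4, and sodium phosphate at pH 8.0, 7.4 and 6.6, all with 500 μM phenol. Compound was present at 0.5 or 1.0 mM final. Activity was expressed as % of the uninhibited control in the same buffer and pH. Significance was tested by Student t-test.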

[8] = molecular target: T4, soybean lipoxygenase-1 (sLOX-1) (Glycine max, UniProt P08170); assay: Inhibition of sLOX-1; assay type: biochemical; conditions: up to 0.25 mM
T4 sequence (P08170 1-839): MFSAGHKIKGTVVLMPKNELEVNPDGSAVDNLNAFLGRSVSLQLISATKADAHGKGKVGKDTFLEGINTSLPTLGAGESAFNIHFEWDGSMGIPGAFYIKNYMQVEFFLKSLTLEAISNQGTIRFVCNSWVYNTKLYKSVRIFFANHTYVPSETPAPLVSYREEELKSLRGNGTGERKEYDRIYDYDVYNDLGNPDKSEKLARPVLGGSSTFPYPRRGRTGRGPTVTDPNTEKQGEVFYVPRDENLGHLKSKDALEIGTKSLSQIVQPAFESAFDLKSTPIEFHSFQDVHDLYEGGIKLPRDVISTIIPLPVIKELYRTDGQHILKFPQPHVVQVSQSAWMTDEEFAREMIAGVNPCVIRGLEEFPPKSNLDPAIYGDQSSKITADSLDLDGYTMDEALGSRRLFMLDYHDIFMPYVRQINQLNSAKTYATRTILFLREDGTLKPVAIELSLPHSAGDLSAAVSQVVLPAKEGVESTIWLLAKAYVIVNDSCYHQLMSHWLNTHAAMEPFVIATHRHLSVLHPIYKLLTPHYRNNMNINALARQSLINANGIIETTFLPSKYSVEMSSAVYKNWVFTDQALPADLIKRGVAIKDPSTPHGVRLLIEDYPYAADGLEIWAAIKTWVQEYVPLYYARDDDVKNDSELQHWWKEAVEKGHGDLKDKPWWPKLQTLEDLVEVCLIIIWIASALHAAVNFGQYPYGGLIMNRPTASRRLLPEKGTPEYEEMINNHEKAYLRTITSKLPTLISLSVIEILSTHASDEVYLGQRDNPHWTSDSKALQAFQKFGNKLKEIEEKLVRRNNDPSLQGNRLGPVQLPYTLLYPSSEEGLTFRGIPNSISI
In short: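 Soybean LOX-1 was purified from a commercial preparation. Linoleic acid (20 μM) was in 100 mM borate pH 9.2. Compound was added from ethanol at […] final (<5% ethanol), then enzyme at 3 nM final. Initial rates (<10% conversion) were followed at 234 nm as 13-HPODE formation. Rates were expressed relative to no-compound controls, 4–6 values per point, and IC50 was derived.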

Compound: CN(C)c1ccc(O)cc1 [4a, reference compound]
- IP [1]: 157.7 kcal/mol
- O–H BDE [1]: 76.0 kcal/mol
- stability under ambient conditions [2]: too unstable

Compound: CN(C)c1ccc(O)cn1 [5a]
- O–H BDE lower than in 2 and 3 [3]: 5 to 6 kcal/mol
- IP [1]: 164.6 kcal/mol
- O–H BDE [1]: 77.0 kcal/mol
- oCOX-1 inhibition (prostaglandin biosynthesis), fold more effective than ApAP (ovine COX-1): ca. 12 fold
- effect on ATP production (HepG2 cells; HepG2, 24 h, by 500 μM exposure): eliminating ATP production
- intracellular ATP levels, fold control levels (HepG2 cells; 10 μM): ca. 1.75 fold
- cytotoxicity in preliminary HepG2 viability assays (HepG2 cells; HepG2 cell culture): relatively toxic
- effect on peroxidase activity at higher concentration (oCOX-1 peroxidase; above 100 μM): abolishes peroxidase activity
- peroxidase activation at low concentration (oCOX-1 peroxidase): greater peroxidase activation
- stability under ambient conditions [2]: quite stable
- pKa [4]: 9.27
- kinh [5]: 4.8 × 10^6 ^d M^−1 s^−1
- Epa @ pKa [6]: 0.12 V

Compound: CN(C)c1ncc(O)cn1 [6a]
- O–H BDE lower than in 2 and 3 [3]: 5 to 6 kcal/mol
- IP [1]: 174.6 kcal/mol
- O–H BDE [1]: 78.3 kcal/mol
- oCOX-1 inhibition (prostaglandin biosynthesis), fold more effective than ApAP (ovine COX-1): ca. 12 fold
- decrease of total intracellular ATP concentration compared to control (HepG2 cells; HepG2, 24 h): 31.3 ± 1.0%
- intracellular ATP concentration relative to control (HepG2 cells; HepG2, 24 h, beyond 1 mM): at or above the control
- intracellular ATP levels, fold control levels (HepG2 cells; 100 μM): ca. 1.8 fold
- peroxidase activation at low concentration (oCOX-1 peroxidase): greater peroxidase activation
- stability under ambient conditions [2]: quite stable
- pKa [4]: 8.18
- kinh [5]: 1.1 × 10^6 ^d M^−1 s^−1
- Epa @ pKa [6]: 0.31 V

Compound: Cc1cc(C(C)(C)C)c(O)c(C(C)(C)C)c1 [BHT, butylated hydroxytoluene]
- kinh [7]: 140000 M⁻¹ s⁻¹

Compound: CC(=O)Nc1ccc(O)cc1 [compound 1, Acetaminophen, reference compound]
- IC50 (ovine COX-1): 250 µM
- decrease of total intracellular ATP concentration compared to control (HepG2 cells; HepG2, 24 h): 24.8 ± 1.0%
- pH-dependence of oCOX-1 inhibition (oCOX-1): did not change significantly
- increase in peroxidase activity of oCOX-1 (oCOX-1 peroxidase): 11 fold
- kinh [5]: 500000 M⁻¹ s⁻¹
- kinh ([5]; listed as ApAP): 500000 M⁻¹ s⁻¹
- inhibition rate constant, fold larger than that of BHT ([5]; relative to BHT): ~4 fold
- inhibition of sLOX-1 [8]: does not inhibit
- Epa @ pKa [6]: 0.32 V

Compound: CC(=O)Nc1ccc(O)cn1 [compound 2]
- oCOX-1 inhibition, fold less effective than 1 (ovine COX-1): ca. 1.6 fold
- pH-dependence of oCOX-1 inhibition (oCOX-1): markedly improved at higher pH
- increase in peroxidase activity of oCOX-1 (oCOX-1 peroxidase): only slightly
- pKa [4]: 8.28
- kinh [5]: 40000 M⁻¹ s⁻¹
- inhibition rate constant, fold lower than for 1 [5]: 12.5 fold
- Epa @ pKa [6]: 0.48 V

Compound: CC(=O)Nc1ncc(O)cn1 [compound 3]
- oCOX-1 inhibition, fold less effective than 1 (ovine COX-1): ~3 fold
- pH-dependence of oCOX-1 inhibition (oCOX-1): markedly improved at higher pH
- increase in peroxidase activity of oCOX-1 (oCOX-1 peroxidase): only slightly
- pKa [4]: 5.89
- kinh [5]: 10000 M⁻¹ s⁻¹
- inhibition rate constant, fold lower than for 1 [5]: 50 fold
- Epa @ pKa [6]: 1.02 V

Compound: Cc1c(C)c2c(c(C)c1O)CC[C@@](C)(CCC[C@H](C)CCC[C@H](C)CCCC(C)C)O2 [α-tocopherol]
- kinh [7]: 3.2e+06 M⁻¹ s⁻¹
